Tested on: Fibroblast
Assay: Multiplex assay against human fibroblast
Format: toxicity, cell-based
Method in brief: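 Phenotypes for tubulin, mitochondrial mass and membrane permeability are expressed as per cents of healthy-nucleus cells. Cells were stained live at seeding with Hoechst33342, BioTracker Green Microtubule Cytoskeleton Dye, MitoTracker Red and Annexin V Alexa Fluor 680, then imaged after compound addition on a CQ1 microscope at 37°C and 5% CO2. Machine-learning gating in CellPathfinder separated Hoechst high-intensity objects from normal cells, divided normal cells by nuclear state (healthy, pyknosed, fragmented) and divided pyknosed cells into mitotic or apoptotic.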

[1] = 12 h, 1 µM, compound concentration 1 uM, replicate 1
[2] = 12 h, 1 µM, compound concentration 1 uM, replicate 2
[3] = 12 h, 10 µM, compound concentration 10 uM, replicate 1
[4] = 12 h, 10 µM, compound concentration 10 uM, replicate 2
[5] = 24 h, 1 µM, compound concentration 1 uM, replicate 1
[6] = 24 h, 1 µM, compound concentration 1 uM, replicate 2
[7] = 24 h, 10 µM, compound concentration 10 uM, replicate 1
[8] = 24 h, 10 µM, compound concentration 10 uM, replicate 2
[9] = 48 h, 1 µM, compound concentration 1 uM, replicate 1
[10] = 48 h, 1 µM, compound concentration 1 uM, replicate 2
[11] = 48 h, 10 µM, compound concentration 10 uM, replicate 1
[12] = 48 h, 10 µM, compound concentration 10 uM, replicate 2

O=C(Nc1ccc(-n2nc(-c3cccnc3)cc2C(F)(F)F)cn1)c1ccc(-c2ccccc2)c(F)c1 [BI 2049]
Population Apoptotic (%) [1]: 63% | Population Fragmented Nuclei (%) [1]: 29% | Population Healthy Nuclei (%) [1]: 30% | Population Hoechst High Intensity Objects (%) [1]: 10% | Population Membrane Permeable-Phenotype (%) [1]: 32% | Population Mitochondria Different-Phenotype (%) [1]: 8% | Population Mitotic Cells (%) [1]: 36% | Population Normal (%) [1]: 89% | Population Pyknosed Nuclei (%) [1]: 40% | Population Tubulin-Different-Phenotype (%) [1]: 44% | Total Cell Count [1]: 92 | Population Apoptotic (%) [2]: 50% | Population Fragmented Nuclei (%) [2]: 4% | Population Healthy Nuclei (%) [2]: 85% | Population Hoechst High Intensity Objects (%) [2]: 8% | Population Membrane Permeable-Phenotype (%) [2]: 3% | Population Mitochondria Different-Phenotype (%) [2]: 7% | Population Mitotic Cells (%) [2]: 50% | Population Normal (%) [2]: 91% | Population Pyknosed Nuclei (%) [2]: 9% | Total Cell Count [2]: 69 | Population Apoptotic (%) [3]: 58% | Population Fragmented Nuclei (%) [3]: 11% | Population Healthy Nuclei (%) [3]: 41% | Population Hoechst High Intensity Objects (%) [3]: 9% | Population Membrane Permeable-Phenotype (%) [3]: 22% | Population Mitochondria Different-Phenotype (%) [3]: 22% | Population Mitotic Cells (%) [3]: 41% | Population Normal (%) [3]: 90% | Population Pyknosed Nuclei (%) [3]: 46% | Population Tubulin-Different-Phenotype (%) [3]: 62% | Total Cell Count [3]: 93 | Population Apoptotic (%) [4]: 0% | Population Fragmented Nuclei (%) [4]: 18% | Population Healthy Nuclei (%) [4]: 81% | Population Hoechst High Intensity Objects (%) [4]: 6% | Population Membrane Permeable-Phenotype (%) [4]: 4% | Population Mitochondria Different-Phenotype (%) [4]: 12% | Population Mitotic Cells (%) [4]: 0% | Population Normal (%) [4]: 93% | Population Pyknosed Nuclei (%) [4]: 0% | Population Tubulin-Different-Phenotype (%) [4]: 8% | Total Cell Count [4]: 65 | Population Apoptotic (%) [5]: 61% | Population Fragmented Nuclei (%) [5]: 32% | Population Healthy Nuclei (%) [5]: 36% | Population Hoechst High Intensity Objects (%) [5]: 14% | Population Membrane Permeable-Phenotype (%) [5]: 32% | Population Mitochondria Different-Phenotype (%) [5]: 12% | Population Mitotic Cells (%) [5]: 38% | Population Normal (%) [5]: 85% | Population Pyknosed Nuclei (%) [5]: 30% | Population Tubulin-Different-Phenotype (%) [5]: 58% | Total Cell Count [5]: 98 | Population Apoptotic (%) [6]: 25% | Population Fragmented Nuclei (%) [6]: 7% | Population Healthy Nuclei (%) [6]: 83% | Population Hoechst High Intensity Objects (%) [6]: 7% | Population Membrane Permeable-Phenotype (%) [6]: 4% | Population Mitochondria Different-Phenotype (%) [6]: 9% | Population Mitotic Cells (%) [6]: 75% | Population Normal (%) [6]: 92% | Population Pyknosed Nuclei (%) [6]: 8% | Population Tubulin-Different-Phenotype (%) [6]: 37% | Total Cell Count [6]: 96 | Population Apoptotic (%) [7]: 66% | Population Fragmented Nuclei (%) [7]: 24% | Population Healthy Nuclei (%) [7]: 42% | Population Hoechst High Intensity Objects (%) [7]: 8% | Population Membrane Permeable-Phenotype (%) [7]: 12% | Population Mitochondria Different-Phenotype (%) [7]: 17% | Population Mitotic Cells (%) [7]: 33% | Population Normal (%) [7]: 91% | Population Pyknosed Nuclei (%) [7]: 32% | Population Tubulin-Different-Phenotype (%) [7]: 46% | Total Cell Count [7]: 99 | Population Apoptotic (%) [8]: 0% | Population Fragmented Nuclei (%) [8]: 11% | Population Healthy Nuclei (%) [8]: 84% | Population Hoechst High Intensity Objects (%) [8]: 3% | Population Membrane Permeable-Phenotype (%) [8]: 4% | Population Mitochondria Different-Phenotype (%) [8]: 13% | Population Mitotic Cells (%) [8]: 100% | Population Normal (%) [8]: 96% | Population Pyknosed Nuclei (%) [8]: 3% | Population Tubulin-Different-Phenotype (%) [8]: 10% | Total Cell Count [8]: 82 | Population Apoptotic (%) [9]: 64% | Population Fragmented Nuclei (%) [9]: 26% | Population Healthy Nuclei (%) [9]: 45% | Population Hoechst High Intensity Objects (%) [9]: 9% | Population Membrane Permeable-Phenotype (%) [9]: 40% | Population Mitochondria Different-Phenotype (%) [9]: 2% | Population Mitotic Cells (%) [9]: 36% | Population Normal (%) [9]: 90% | Population Pyknosed Nuclei (%) [9]: 28% | Population Tubulin-Different-Phenotype (%) [9]: 37% | Total Cell Count [9]: 97 | Population Apoptotic (%) [10]: 100% | Population Fragmented Nuclei (%) [10]: 25% | Population Healthy Nuclei (%) [10]: 72% | Population Hoechst High Intensity Objects (%) [10]: 16% | Population Membrane Permeable-Phenotype (%) [10]: 17% | Population Mitotic Cells (%) [10]: 0% | Population Normal (%) [10]: 83% | Population Pyknosed Nuclei (%) [10]: 1% | Population Tubulin-Different-Phenotype (%) [10]: 5% | Total Cell Count [10]: 66 | Population Apoptotic (%) [11]: 72% | Population Fragmented Nuclei (%) [11]: 30% | Population Healthy Nuclei (%) [11]: 50% | Population Hoechst High Intensity Objects (%) [11]: 15% | Population Membrane Permeable-Phenotype (%) [11]: 35% | Population Mitochondria Different-Phenotype (%) [11]: 14% | Population Mitotic Cells (%) [11]: 27% | Population Normal (%) [11]: 84% | Population Pyknosed Nuclei (%) [11]: 18% | Population Tubulin-Different-Phenotype (%) [11]: 64% | Total Cell Count [11]: 113 | Population Apoptotic (%) [12]: 100% | Population Fragmented Nuclei (%) [12]: 14% | Population Healthy Nuclei (%) [12]: 85% | Population Hoechst High Intensity Objects (%) [12]: 9% | Population Membrane Permeable-Phenotype (%) [12]: 15% | Population Mitochondria Different-Phenotype (%) [12]: 1% | Population Mitotic Cells (%) [12]: 0% | Population Normal (%) [12]: 90% | Population Pyknosed Nuclei (%) [12]: 0% | Population Tubulin-Different-Phenotype (%) [12]: 35% | Total Cell Count [12]: 140

Reference: ChEMBL document CHEMBL4689842, “EUbOPEN Chemogenomics Library wave 1” (2021)
